Reference: PMC10629916 (Journal of Food and Drug Analysis, 2023)

Key:
[1] = Stability test of the 2 analytes in rat plasma; assay type: in vitro ADME
Method in brief: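 Rat plasma QC samples at low, middle and high levels were assayed in triplicate. They were MeOH-precipitated (1:3), spun at 4500 rpm and 4 °C for 10 min, dried and redissolved in MeOH. The processed samples were held in the autosampler for 12 h and then quantified by UPLC-MS/MS against oxacillin internal standard. Samples counted as stable if bias was within ±15% of nominal.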

[2] = assay type: in vivo, Male Wistar Rats; conditions: male, Wistar, rat, plasma, po, 800 mg/kg
Method in brief: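 Male Wistar rats (200–250 g) dosed orally with the prescription extract at 800 mg/kg. Plasma was stored at −80 °C, then precipitated with MeOH (1:3). Analysis was by UPLC-MS/MS MRM with oxacillin as internal standard. Parameters came from noncompartmental analysis, reported as mean ± SD.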

[3] = Normal temperature (auto-sampler 12 h), nominal conc 15.62 ng/mL
[4] = Normal temperature (auto-sampler 12 h), nominal conc 31.25 ng/mL
[5] = −80 (storage at −80 °C), nominal conc 15.62 ng/mL
[6] = −80 (storage at −80 °C), nominal conc 31.25 ng/mL
[7] = −80 FT (three freeze–thaw cycles), nominal conc 15.62 ng/mL
[8] = −80 FT (three freeze–thaw cycles), nominal conc 31.25 ng/mL

SMILES: C[C@@H]1O[C@@H](OC[C@H]2O[C@@H](Oc3cc(O)c4c(c3)O[C@H](c3ccc(O)cc3)CC4=O)[C@H](O)[C@@H](O)[C@@H]2O)[C@H](O)[C@H](O)[C@H]1O [Narirutin]
- Accuracy (RE, %) [1, 3]: 11.32%
- Observed [1, 3]: 17.94 ± 0.15
- Accuracy (RE, %) [1, 4]: −2.84%
- Observed [1, 4]: 31.04 ± 0.22
- Accuracy (RE, %) ([1]; −80 (storage at −80 °C), nominal conc 0.48 ng/mL): −1.48%
- Accuracy (RE, %) [1, 5]: 9.87%
- Observed [1, 5]: 17.94 ± 0.15
- Accuracy (RE, %) [1, 6]: −3.53%
- Observed [1, 6]: 31.04 ± 0.22
- Accuracy (RE, %) ([1]; −80 FT (three freeze–thaw cycles), nominal conc 0.48 ng/mL): −3.82%
- Accuracy (RE, %) [1, 7]: 12.58%
- Observed [1, 7]: 17.94 ± 0.15
- Accuracy (RE, %) [1, 8]: −3.1%
- Observed [1, 8]: 31.04 ± 0.22
- AUC(0-inf) [2]: 20.2 ± 11.9 ng·h/mL
- AUC(0-t) [2]: 11 ± 5.91 ng·h/mL
- Cmax [2]: 3.29 ± 1.63 ng/mL
- MRT inf [2]: 8.22 ± 2.65 h
- Tmax [2]: 1.01 ± 1.22 h
- half-life [2]: 4.76 ± 1.76 h
